Key:
D(1A) dopamine receptor = D(1A) dopamine receptor (Rattus norvegicus, UniProt P18901); assay: Inhibition of [3H]-SCH- 23390 binding to the rat striatal membranes; format: cell membranes, Membrane
Procedure, shortened: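 Striatal membranes washed twice at 20000g, resuspended in Tris with 5 mM MgSO4, 0.5 mM EDTA, 0.02% ascorbic acid, sonicated. Membranes (100 µg protein) incubated 1 h at 25 °C with 0.25 nM [3H]SCH 23390 and test drug. Nonspecific binding defined with 30 µM SK&F 38393. Filtration, then scintillation counting. IC50 from curves of 4-11 concentrations, 4-6 determinations per concentration.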

[1] = molecular target: Sodium-dependent dopamine transporter (Rattus norvegicus, UniProt P23977); assay: Inhibition of [3H]dopamine uptake in rat striatal synaptosomes; format: subcellular, Brain
Sequence of Sodium-dependent dopamine transporter (P23977 whole entry): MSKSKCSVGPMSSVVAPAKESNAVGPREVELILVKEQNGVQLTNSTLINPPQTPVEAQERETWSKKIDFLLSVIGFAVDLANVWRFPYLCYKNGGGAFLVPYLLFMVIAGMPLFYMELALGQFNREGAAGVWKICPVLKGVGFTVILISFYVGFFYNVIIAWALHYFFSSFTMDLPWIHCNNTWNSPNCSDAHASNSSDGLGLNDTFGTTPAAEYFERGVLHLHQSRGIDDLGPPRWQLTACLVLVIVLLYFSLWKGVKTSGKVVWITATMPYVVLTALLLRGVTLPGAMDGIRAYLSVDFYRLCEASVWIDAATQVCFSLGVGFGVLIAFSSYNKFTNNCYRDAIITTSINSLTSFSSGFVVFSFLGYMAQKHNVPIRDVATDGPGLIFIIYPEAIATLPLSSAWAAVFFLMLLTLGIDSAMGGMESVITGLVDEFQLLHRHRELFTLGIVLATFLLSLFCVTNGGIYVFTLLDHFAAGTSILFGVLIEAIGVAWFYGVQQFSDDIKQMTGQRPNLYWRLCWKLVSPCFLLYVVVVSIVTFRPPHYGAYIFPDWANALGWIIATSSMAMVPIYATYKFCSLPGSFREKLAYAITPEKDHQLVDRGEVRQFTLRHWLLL
Procedure, shortened: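 Synaptosomes from male Wistar rat striatum (sucrose homogenate, 1000g then 15000g pellet) in oxygenated Krebs-Ringer pH 7.6. Preincubated 5 min with 10 µM pargyline, then 5 min with 2 nM final [3H]dopamine. Stopped by ice-cold dilution and filtration. Retained radioactivity counted by liquid scintillation. IC50 from curves with 4-11 concentrations, 4-6 determinations each.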

D(2) dopamine receptor = D(2) dopamine receptor (Rattus norvegicus, UniProt P61169); assay: Inhibition of [3H]-Raclopride binding to the rat striatal membranes; format: cell membranes, Membrane
Sequence of D(2) dopamine receptor (P61169 whole entry): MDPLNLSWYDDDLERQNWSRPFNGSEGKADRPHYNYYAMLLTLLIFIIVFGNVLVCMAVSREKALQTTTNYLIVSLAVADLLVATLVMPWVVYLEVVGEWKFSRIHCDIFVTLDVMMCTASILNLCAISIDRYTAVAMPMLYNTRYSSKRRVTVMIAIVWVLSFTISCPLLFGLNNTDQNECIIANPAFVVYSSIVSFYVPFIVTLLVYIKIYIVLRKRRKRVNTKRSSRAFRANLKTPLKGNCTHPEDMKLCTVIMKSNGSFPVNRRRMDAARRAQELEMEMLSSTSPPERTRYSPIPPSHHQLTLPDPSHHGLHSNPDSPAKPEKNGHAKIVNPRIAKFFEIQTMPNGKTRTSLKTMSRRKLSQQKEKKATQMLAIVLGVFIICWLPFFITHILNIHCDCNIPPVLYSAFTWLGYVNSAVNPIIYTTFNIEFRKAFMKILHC
Procedure, shortened: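 Rat striatum homogenized in 50 mM Tris-HCl pH 7.4, washed four times by centrifugation at 20000g, resuspended in Tris with 120 mM NaCl, 5 mM KCl, 1 mM CaCl2, 1 mM MgCl2, 0.1% ascorbic acid. Membranes (200 µg protein) incubated 1 h at 25 °C with 0.5 nM [3H]raclopride plus drug. Nonspecific binding defined with 50 µM apomorphine. Filtration, scintillation counting. IC50 from 4-11 concentrations, 4-6 determinations each.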

Sequence of D(1A) dopamine receptor (P18901 whole entry): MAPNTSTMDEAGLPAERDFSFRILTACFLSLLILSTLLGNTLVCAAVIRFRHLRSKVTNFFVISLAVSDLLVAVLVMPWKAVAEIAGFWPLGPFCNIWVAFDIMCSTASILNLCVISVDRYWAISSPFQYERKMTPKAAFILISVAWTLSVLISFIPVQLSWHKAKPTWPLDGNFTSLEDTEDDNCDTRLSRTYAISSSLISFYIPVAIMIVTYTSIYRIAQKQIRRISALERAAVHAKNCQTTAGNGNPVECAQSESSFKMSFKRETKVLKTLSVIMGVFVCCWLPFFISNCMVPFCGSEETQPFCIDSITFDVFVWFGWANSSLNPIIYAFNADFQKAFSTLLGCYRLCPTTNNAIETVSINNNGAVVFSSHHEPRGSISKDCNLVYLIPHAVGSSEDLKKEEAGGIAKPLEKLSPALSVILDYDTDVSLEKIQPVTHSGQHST

SMILES | IC50 (D(1A) dopamine receptor) [µM] | IC50 [1] [µM] | IC50 (D(2) dopamine receptor) [µM]
c1ccc(C[C@H]2NCCc3cc4c(cc32)OCO4)cc1 | > 100 | 6.8 | 53.1
CCCN1CCc2cc(O)c(O)cc2[C@@H]1Cc1ccccc1 | 16.6 | 64.8 | 14.7
CCCN1CCc2cc3c(cc2[C@@H]1Cc1ccccc1)OCO3 | 51.9 | 20.3 | 21.9
c1ccc(C[C@@H]2NCCc3cc4c(cc32)OCO4)cc1 | 23.9 | 3.6 | 4

Now from value to compound:

IC50 (D(1A) dopamine receptor) [µM] | IC50 [1] [µM] | IC50 (D(2) dopamine receptor) [µM] | SMILES
> 100 | 43.6 | > 100 | CCCN1CCc2cc3c(cc2[C@H]1Cc1ccccc1)OCO3
> 100 | 91.5 | 61.2 | CCCN1CCc2cc(O)c(O)cc2[C@H]1Cc1ccccc1
